Experiment [1] concerns the target Vascular endothelial growth factor receptor 2 (Homo sapiens, UniProt P35968). As to the kind of experiment: Inhibition of VEGFR2.
In experiment [2] the test system is HUVEC. In words: Inhibition of VEGF-induced proliferation in HUVEC cells assessed as BrdU incorporation by ELISA. In kind it is functional, cell-based. Particulars: Homo sapiens. The method, boiled down:
(§1)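 HUVEC were seeded in 5% FBS medium on type 1 collagen-coated plates and incubated overnight at 37 °C, 5% CO₂. The medium was replaced with inhibitor at various concentrations in serum-free medium. Cells were incubated a further 72 h, with BrdU added during the last 18–24 h. Incorporation was read by ELISA.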
A general note: Dividing cells build labelled thymidine or BrdU into new DNA.

Experiment [3] concerns HUVEC. As to the kind of experiment: Inhibition of […]-induced proliferation in HUVEC cells assessed as BrdU incorporation by ELISA. The class given is functional, cell-based. Conditions: Homo sapiens. The method, boiled down:
as §1

By IC50 is commonly meant the concentration that inhibits the measured activity by half.

Chain of Vascular endothelial growth factor receptor 2 (P35968 whole entry): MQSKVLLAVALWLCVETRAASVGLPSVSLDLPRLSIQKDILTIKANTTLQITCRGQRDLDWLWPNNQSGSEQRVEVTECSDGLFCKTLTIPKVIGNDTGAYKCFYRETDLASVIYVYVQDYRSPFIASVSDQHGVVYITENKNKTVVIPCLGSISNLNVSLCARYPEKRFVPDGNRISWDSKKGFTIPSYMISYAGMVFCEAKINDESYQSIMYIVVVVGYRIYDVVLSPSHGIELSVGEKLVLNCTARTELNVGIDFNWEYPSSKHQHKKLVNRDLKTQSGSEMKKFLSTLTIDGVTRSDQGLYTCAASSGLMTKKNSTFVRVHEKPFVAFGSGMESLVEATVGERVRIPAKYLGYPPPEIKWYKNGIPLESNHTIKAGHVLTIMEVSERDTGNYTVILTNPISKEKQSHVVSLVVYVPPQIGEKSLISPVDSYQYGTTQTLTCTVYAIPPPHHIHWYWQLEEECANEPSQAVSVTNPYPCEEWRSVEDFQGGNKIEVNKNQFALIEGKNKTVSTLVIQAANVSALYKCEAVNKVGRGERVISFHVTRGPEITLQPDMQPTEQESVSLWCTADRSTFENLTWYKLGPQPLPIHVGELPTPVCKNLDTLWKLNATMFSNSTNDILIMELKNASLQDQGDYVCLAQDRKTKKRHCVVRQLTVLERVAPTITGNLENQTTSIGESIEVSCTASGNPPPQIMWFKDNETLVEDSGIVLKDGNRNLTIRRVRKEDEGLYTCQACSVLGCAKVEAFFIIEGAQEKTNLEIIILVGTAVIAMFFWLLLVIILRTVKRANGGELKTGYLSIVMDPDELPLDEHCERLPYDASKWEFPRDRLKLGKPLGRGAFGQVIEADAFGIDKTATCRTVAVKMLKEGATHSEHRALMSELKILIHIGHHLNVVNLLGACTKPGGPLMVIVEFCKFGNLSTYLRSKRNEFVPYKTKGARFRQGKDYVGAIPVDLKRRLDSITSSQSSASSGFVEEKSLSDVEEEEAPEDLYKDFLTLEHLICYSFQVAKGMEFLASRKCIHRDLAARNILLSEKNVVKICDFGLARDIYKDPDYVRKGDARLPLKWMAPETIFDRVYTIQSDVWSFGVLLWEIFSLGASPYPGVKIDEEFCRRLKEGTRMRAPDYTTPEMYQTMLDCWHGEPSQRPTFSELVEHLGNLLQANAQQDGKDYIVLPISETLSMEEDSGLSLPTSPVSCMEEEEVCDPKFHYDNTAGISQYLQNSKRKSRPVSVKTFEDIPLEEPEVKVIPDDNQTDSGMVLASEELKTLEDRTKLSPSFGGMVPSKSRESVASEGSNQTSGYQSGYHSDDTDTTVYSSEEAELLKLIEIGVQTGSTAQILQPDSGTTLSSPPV

On to `O=C(Nc1cccc2cccnc12)c1ccccc1`, for which the results for the IC50 (in experiment [1]; in the experiment on HUVEC [2]; with HUVEC [3]) were 135 nM, 72.4 nM and 1160 nM, respectively.

For the molecule `O=C(Nc1cnc2ccccc2c1)c1ccccc1`, the half-maximal inhibitory concentration (IC50) in experiment [1] turned out to be 107 nM; in the experiment with HUVEC [2] it was 78.9 nM; in the experiment on HUVEC [3], 68 nM.

`O=C(Nc1cnc2ccccc2c1)c1cncc(Br)c1`: the results for the IC50 (in experiment [1]; in the experiment on HUVEC [2]; in the experiment on HUVEC [3]) were 88.5 nM, 59.5 nM and 1140 nM, respectively.

For the molecule `Cc1cccc(C(=O)Nc2cnc3ccccc3c2)c1Br`, the results for the IC50 (in experiment [1]; in the experiment on HUVEC [2]; in the experiment with HUVEC [3]) were 28.4 nM, 11.6 nM and 660 nM, respectively.

As for `O=C(Nc1cnc2ccccc2c1)c1cc(Br)cc(Br)c1O`, the IC50 turned out to be 32.4 nM in experiment [1], 18.9 nM with HUVEC [2] and 240 nM in the experiment with HUVEC [3].

Take `O=C(Nc1cccc2cccnc12)c1cc(Br)cnc1O`: the IC50 amounted to 5.5 nM in experiment [1], 12.9 nM with HUVEC [2] and 560 nM with HUVEC [3].

For `Cc1cnc(Cl)c(C(=O)Nc2cnc3ccccc3c2)c1`, the IC50 in experiment [1] stood at 102 nM; in the experiment with HUVEC [2], 77.6 nM; in the experiment on HUVEC [3], 885 nM.

With `O=C(Nc1cnc2ccccc2c1)c1cc(Cl)cnc1Br`, the concentration for half-maximal inhibition (IC50) in experiment [1] is 23.4 nM; in the experiment with HUVEC [2] it was 58.9 nM; in the experiment on HUVEC [3], 1240 nM.

`Cc1cc(Cl)cc(C(=O)Nc2cnc3ccccc3c2)c1`: the IC50 came out at 326 nM in experiment [1], 76.3 nM in the experiment with HUVEC [2] and 560 nM in the experiment on HUVEC [3].

As for `O=C(Nc1cnc2ccccc2c1)c1cccc(Cl)c1O`, the half-maximal inhibitory concentration (IC50) was determined as 72.8 nM in experiment [1], 28.4 nM with HUVEC [2] and 340 nM in the experiment with HUVEC [3].

With `O=C(Nc1cccc2cccnc12)c1ccc(Cl)nc1`, the IC50 in experiment [1] amounted to 84.9 nM; with HUVEC [2] it was 141 nM; in the experiment on HUVEC [3], 560 nM.

In the case of `O=C(Nc1cccc2cccnc12)c1cncc(Br)c1`, the results for the half-inhibitory concentration (IC50) (in experiment [1]; with HUVEC [2]; in the experiment with HUVEC [3]) were 209 nM, 211 nM and 346 nM, respectively.

On to `Cc1cc(Br)cc(C(=O)Nc2cnc3ccccc3c2)c1O`, for which the IC50 stood at 12.4 nM in experiment [1], 18.9 nM with HUVEC [2] and 470 nM with HUVEC [3].

For `Cc1cc(Br)cc(C(=O)Nc2cnc3ccccc3c2)c1`, the half-inhibitory concentration (IC50) in experiment [1] turned out to be 113 nM; in the experiment with HUVEC [2], 89.6 nM; in the experiment with HUVEC [3], 720 nM.

As to `Cc1cccc(C(=O)Nc2cccc3cccnc23)c1O`, the concentration for half-maximal inhibition (IC50) amounted to 26.5 nM in experiment [1], 26.3 nM in the experiment with HUVEC [2] and 1140 nM in the experiment on HUVEC [3].

Regarding `O=C(Nc1cccc2cccnc12)c1cccc([N+](=O)[O-])c1`, the IC50 was determined as 16.5 nM in experiment [1], 15.8 nM in the experiment on HUVEC [2] and 210 nM in the experiment on HUVEC [3].

For the molecule `O=C(Nc1cccc2cccnc12)c1ccc(Cl)cc1`, the half-maximal inhibitory concentration (IC50) in experiment [1] came out at 125 nM; in the experiment with HUVEC [2], 15.2 nM; in the experiment on HUVEC [3] it was 220 nM.

With `Cc1ccc(C(=O)Nc2cccc3cccnc23)c(O)c1`, the half-inhibitory concentration (IC50) in experiment [1] turned out to be 9.6 nM; in the experiment on HUVEC [2], 19.8 nM; with HUVEC [3], 45 nM.

On to `O=C(Nc1cccc2cccnc12)c1ccc([N+](=O)[O-])cc1`, for which the concentration for half-maximal inhibition (IC50) was determined as 113 nM in experiment [1], 46.7 nM in the experiment on HUVEC [2] and 450 nM with HUVEC [3].

As to `O=C(Nc1cccc2cccnc12)c1ccccc1Cl`, the IC50 was found to be 23.6 nM in experiment [1], 123 nM in the experiment with HUVEC [2] and 1150 nM in the experiment with HUVEC [3].

In the case of `Cc1cnc(O)c(C(=O)Nc2cccc3cccnc23)c1`, the figures for the IC50 (in experiment [1]; in the experiment with HUVEC [2]; with HUVEC [3]) were 13.5 nM, 13.6 nM and 1150 nM, respectively.

As to `O=C(Nc1cccc2cccnc12)c1cc(Cl)ccc1O`, the IC50 in experiment [1] is 3.8 nM; with HUVEC [2], 5.5 nM; with HUVEC [3], 110 nM.

As for `O=C(Nc1cnc2ccccc2c1)c1cc(Cl)c(O)nc1O`, the IC50 amounted to 32.7 nM in experiment [1], 14.5 nM in the experiment with HUVEC [2] and 460 nM with HUVEC [3].

Take `Cc1cccc(C(=O)Nc2cnc3ccccc3c2)c1O`: the IC50 in experiment [1] is 25.5 nM; in the experiment on HUVEC [2], 35.7 nM; with HUVEC [3], 780 nM.
